ABCB1 block – inhibitors of human ABCB1 transporter, ABCG2 counter-screen; P08183; CCRF-Adr cells, JC-1 efflux, flow cytometry; inhibition, % at 6.6 µM; 190,000 compounds, 0.067% hits; AID 1326; in the data active = inhibition above about 40%;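 note: 0% = vehicle and 100% = reference inhibitor; higher value means more JC-1 retained so stronger ABCB1 efflux block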
Target sequence (P08183 whole entry, looked up): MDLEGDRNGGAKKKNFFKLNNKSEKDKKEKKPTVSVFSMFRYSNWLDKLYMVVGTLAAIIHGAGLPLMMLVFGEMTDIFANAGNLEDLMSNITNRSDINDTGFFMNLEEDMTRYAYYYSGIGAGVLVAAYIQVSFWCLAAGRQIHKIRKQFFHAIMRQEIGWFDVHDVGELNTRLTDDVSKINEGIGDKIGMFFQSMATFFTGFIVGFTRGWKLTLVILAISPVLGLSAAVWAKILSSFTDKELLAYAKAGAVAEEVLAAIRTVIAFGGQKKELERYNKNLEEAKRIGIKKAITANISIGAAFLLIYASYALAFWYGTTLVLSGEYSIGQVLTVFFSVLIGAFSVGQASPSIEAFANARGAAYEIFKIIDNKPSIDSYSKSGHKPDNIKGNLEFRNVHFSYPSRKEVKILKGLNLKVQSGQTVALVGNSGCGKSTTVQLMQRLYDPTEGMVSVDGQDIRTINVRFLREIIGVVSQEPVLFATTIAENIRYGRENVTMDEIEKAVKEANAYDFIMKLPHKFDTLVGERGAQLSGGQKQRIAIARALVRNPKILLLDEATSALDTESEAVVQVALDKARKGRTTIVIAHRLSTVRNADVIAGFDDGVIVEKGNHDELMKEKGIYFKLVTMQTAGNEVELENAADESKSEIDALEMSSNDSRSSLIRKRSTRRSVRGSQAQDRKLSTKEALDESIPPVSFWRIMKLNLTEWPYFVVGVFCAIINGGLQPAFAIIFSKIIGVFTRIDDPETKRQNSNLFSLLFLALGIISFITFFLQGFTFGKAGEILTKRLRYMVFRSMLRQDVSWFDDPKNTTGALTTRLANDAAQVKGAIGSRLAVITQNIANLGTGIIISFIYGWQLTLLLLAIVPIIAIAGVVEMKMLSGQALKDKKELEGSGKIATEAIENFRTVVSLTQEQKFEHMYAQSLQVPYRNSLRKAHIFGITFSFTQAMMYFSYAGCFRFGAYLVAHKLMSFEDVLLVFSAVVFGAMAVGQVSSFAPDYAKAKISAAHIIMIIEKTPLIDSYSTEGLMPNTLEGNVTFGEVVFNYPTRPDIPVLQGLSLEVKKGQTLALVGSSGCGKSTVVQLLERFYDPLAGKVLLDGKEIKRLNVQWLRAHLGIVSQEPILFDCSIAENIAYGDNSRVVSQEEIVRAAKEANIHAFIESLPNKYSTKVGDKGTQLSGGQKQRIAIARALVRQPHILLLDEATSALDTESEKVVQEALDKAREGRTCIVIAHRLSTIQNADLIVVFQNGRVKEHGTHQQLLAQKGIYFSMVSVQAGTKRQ
PMI act – activators of human phosphomannose isomerase. 190,000 compounds, 0.005% hits. activation factor at 20 µM. AID 1214. P34949. purified human PMI, coupled resazurin fluorescence, 20 min; hits give high values; 1 = vehicle control, 0 substrate-free wells;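 active = activation factor of 2 or more at 20 µM, relative to plate controls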
PMI act satM6P – PMI (human) activation, high substrate; activation factor at 20 µM; P34949; coupled PMI enzyme assay, resazurin fluorescence, 20 min; hits give high values; 1 = untreated enzyme, 0 = substrate-free blank; 190,000 compounds, 0.34% hits;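 active = activation factor of 2 or more at 20 µM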
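test system = human PMI in coupled enzyme assay | medium = HEPES-buffered pH 7.4 with magnesium and detergent | also added = 1.0 mM mannose-6-phosphate substrate with 0.22 mM NADP+ | compound = 20 µM single dose | times = 20 min incubation at room temperature | measured by = resorufin fluorescence (Ex 544/Em 590 nm) from resazurin via diaphorase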
KCC2 mod – KCC2 (human) Cl- transport modulation; 190,000 compounds, 2.2% hits; B-score of Tl+ flux slope (higher = more flux/activation; lower = inhibition) at 10 µM; KCC2 cells, thallium flux FluoZin-2 fluorescence;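 active = thallium flux slope and its plate-corrected score both differing from the plate sample mean at a set confidence after two filtering rounds, in either direction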;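 note: slope of fluorescence scaled to starting intensity during 10 to 20 s after thallium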
ROMK mod – modulates human ROMK potassium channel activity; B-score at 10 µM; AID 1918; 130,000 compounds, 2% hits; P48048; Tet-inducible ROMK, thallium flux fluorescence; actives lie on both sides;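 active = signal ratio slope over the read window, or its plate-corrected B-score, at least 3 SD from the plate mean, either direction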;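 note: B-score of the F/F0 ratio slope over 7 to 12 s after thallium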
ABCG2 block – blocks JC-1 efflux by human ABCG2 transporter; IgMXP3 cells, flow cytometry; inhibition, % at 6.6 µM; 190,000 compounds, 0.1% hits; AID 1325;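 active = inhibition above 80%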;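 note: 0% = DMSO and 100% = nicardipine control wells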
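Times: 10 min at 25 °C | Test system: Two drug-resistant human cell lines, ABCG2 and ABCB1 | Quantity: 3 million cells/mL final, two lines in 1:1 ratio | Signal: Flow cytometry, 530 nm JC-1 signal | Dosing: Compound at 6.6 µM | Controls: Nicardipine and DMSO wells | Reagent: JC-1 as fluorescent efflux pump substrate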
KCC2 sec1 – confirmation of human KCC2 transport modulators; 3,700 compounds, 15% hits; normalised thallium flux (F/F0 slope) at 10 µM; HEK293-KCC2, thallium flux, FluoZin2 fluorescence; hits give high values; shares compounds with KCC2 mod;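 active = thallium flux slope above the same plate's solvent-only control mean plus 3 SD; inconclusive = the two replicate wells disagree; inactive = no significant difference from solvent-only control wells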
KCC2 bumet counter – thallium flux persisting under bumetanide in KCC2 cells, counter-screen secondary assay | shares compounds with KCC2 mod | HEK293-KCC2 + bumetanide/ouabain, thallium flux FluoZin2; hits give high values | normalized thallium flux at 10 µM | 3,700 compounds, 49% hits | AID 1714;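 active = thallium entry rate above the same plate's blocked-transporter control wells by more than 3 SD; inconclusive = the two repeat wells disagree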;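 note: raw slope of fluorescence over initial fluorescence between 10 and 20 s after thallium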
KCC2 secondary2 – KCC2 (human) modulation, second secondary assay. normalized thallium flux at 10 µM. shares compounds with KCC2 mod. HEK293-KCC2, thallium flux FluoZin2 fluorescence; actives lie on both sides; F/F0 rise rate, 10–20 s post-thallium. 3,700 compounds, 23% hits;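 active = thallium flux slope more than 3 SD above or below the plate's solvent-only control mean, mostly below; inconclusive = the two repeat wells disagreed; inactive = no significant shift from solvent-only controls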;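 note: raw slope with 0.1% DMSO as baseline and bumetanide as block control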
HEK293 Tl flux – counter-screen for KCC2 modulators: effect in parental HEK293 cells. shares compounds with KCC2 mod. thallium flux FluoZin2, ouabain; baseline-ratio fluorescence slope, 10–20 s after thallium. thallium flux rate (normalised fluorescence) at 10 µM. 3,700 compounds, 46% hits. AID 1716;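 active = thallium flux rate significantly above the same plate's solvent-only control wells, beyond their mean plus 3 SD; inconclusive = the two replicate wells gave conflicting results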
KCC2 retest ouab – modulates human KCC2 on retest with ouabain; raw Tl+ flux slope (below DMSO = inhibition, above = activation) at 10 µM; 3,700 compounds, 48% hits; shares compounds with KCC2 mod; AID 1717; HEK293-KCC2, thallium flux FluoZin2 fluorescence; bidirectional: low = inhibitor, high = activator;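 active = thallium flux slope beyond 3 SD from same-plate DMSO control mean in most replicates, usually higher, sometimes lower; inconclusive = repeat tests gave conflicting results; inactive = no significant difference from controls in most replicates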;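 note: slope of initial-normalized fluorescence between seconds 10 and 20 after thallium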
HEK293 Tl flux2 – parental HEK flux effect, counter-screen 2 | shares compounds with KCC2 mod | HEK293 parental, thallium flux FluoZin-2 fluorescence slope | thallium flux slope at 10 µM | 3,700 compounds, 33% hits;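 active = thallium flux slope above the same plate's solvent-control mean plus 3 SD in both duplicate wells; inconclusive = duplicate wells that disagreed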;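 note: run without ouabain in cells lacking the KCC2 cotransporter; slope of fluorescence scaled to its starting value between 10 and 20 s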
Numbers without * were called inactive; ? = inconclusive; . = no result shown. Compounds with a hit are over-represented: about 3.3% of the library has one in this group of screens.

SMILES	ABCB1 block	PMI act	PMI act satM6P	KCC2 mod	ROMK mod	ABCG2 block	KCC2 sec1	KCC2 bumet counter	KCC2 secondary2	HEK293 Tl flux	KCC2 retest ouab	HEK293 Tl flux2
CCN(CC)CCSc1nc2ccccc2c(=S)n1-c1ccccc1	-0.4	1.1	1.1	2.77*	.	0.4	0.0104	0.00562	0.0338	0.00857	0.0199	0.0107
CCOC(=O)C1CCN(c2ncnc3c2nnn3Cc2ccccc2Cl)CC1	1.8	0.9	0.9	-0.801	-0.686	6.8	.	.	.	.	.	.
O=C(N/N=C/c1ccc2c(c1)OCO2)c1ccc2ccccc2n1	-0.6	1	0.9	4.85*	1.35	-1.1	0.0168	0.0183*	0.0324	0.012*	0.0204*	0.0158*
CCC1CCC2(CC1)NC(CO)(CO)CO2 (centres undefined)	0.0	0.9	0.9	4.96*	0.422	1.3	0.00803	0.00487	0.0278	0.00803	0.0189	0.0111*
CCCCCCCCNc1ncnc2ccccc12	0.4	0.9	1	.	-0.994	0.9	.	.	.	.	.	.
Cc1ccc(C)c(NC(=O)CCC(=O)NNC(=S)Nc2ccccc2)c1	-0.1	1.1	1	-0.0758	-0.789	-0.5	.	.	.	.	.	.
COc1ccc(-c2csc(NC(=O)c3ccccc3NS(=O)(=O)c3ccc(F)c(F)c3)n2)cc1	-0.1	0.9	0.9	-4.55*	-0.386	3.2	0.00524*	0.0111*	0.033	?	0.0112*	0.0115
FC(F)(Cl)c1nnc2ccc(Sc3ccccn3)nn12	0.2	1.2	1.1	0.264	0.617	1.2	.	.	.	.	.	.
C=CCN(CC=C)C(=S)NC(=O)/C=C/c1ccc(OC)cc1	-0.3	1	1	73.8*	0.636	0.0	0.0105*	0.136*	0.0963*	0.111*	0.109*	0.0868*
COCCn1c(-c2cccc([N+](=O)[O-])c2)nc2c1c(=O)[nH]c(=O)n2Cc1ccccc1	2.7	1.1	1.1	-1.94	.	11.0	.	.	.	.	.	.
CCOC(=O)N1CCN(c2nc3ccccc3nc2C(C#N)C(=O)NCCc2ccccc2)CC1 (centres undefined)	5.1	1	1	-1.56	.	19.5	.	.	.	.	.	.
O=C(O)Cc1ccc(NC(=S)Nc2cccc(Cl)c2Cl)cc1	-0.5	1	1	9.56*	0.0269	-2.0	0.00971	0.0105*	0.0338	0.0137*	?	0.0121
COc1cccc(C2Oc3ccccc3C3CC(c4cccs4)=NN32)c1 (centres undefined)	.	.	.	6.5*	.	.	0.0172	0.0192*	0.0319	0.0128*	0.0199	0.0159*
CCC(C)(C)NCC(=O)Nc1ccc(OC(F)(F)F)cc1	1.5	1.1	1	0.946	-1.07	4.8	.	.	.	.	.	.
Cc1[nH]c2ccccc2c1C(=O)COC(=O)CCS(=O)(=O)c1ccccc1Cl	0.0	1	1.1	-3.1*	.	3.9	0.0103	?	0.0343	0.00396	0.017*	0.0118
Cc1cc(C(=O)OCC(=O)Nc2cccc(S(=O)(=O)N(C)C)c2)c2ccccc2n1	0.8	1	0.9	-2.89*	0.0709	4.2	0.00886	0.006	0.0295	0.00571*	0.0188	0.00926
O=C(NC(=S)N1CCCCC1)c1csc([N+](=O)[O-])c1	.	.	.	23.6*	.	.	0.0224*	0.0323*	0.0354	0.0169*	?	0.0132*
O=C(NCc1nc2ccccc2[nH]1)C1=C[C@@H](c2ccccc2)C[C@@H](OCCCCO)O1	0.6	0.9	0.9	1.19	.	2.8	.	.	.	.	.	.
O=C(COC(=O)c1ccc(Cl)c(S(=O)(=O)NCc2ccccc2)c1)NCC1CCCO1 (centres undefined)	0.1	1.2	1.1	-0.354	-1.63	1.9	.	.	.	.	.	.
CCCCCn1nnc2c(=O)oc3ccccc3c21	0.6	1	1	.	.	9.6	0.0141	0.00446	0.0228*	0.00529*	0.0105*	?
Cc1ccc(CCNC(=O)NC(C)(C)C)cc1	1.0	0.9	0.9	-0.0371	.	4.0	.	.	.	.	.	.
O=C(CCc1ccccc1)NC(=S)Nc1cccc(Br)c1	-0.1	0.8	0.8	4.84*	0.912	2.3	0.0082	0.0113*	0.0285	0.00862*	?	0.00959
CC1(C)CC(=O)C(C(C#Cc2ccccc2)C2=C(O)CC(C)(C)CC2=O)=C(O)C1	-0.7	0.9	0.9	-0.668	.	-1.9	.	.	.	.	.	.
N=C1C=CC=C2C1=NC1(CCCCC1)N2O	0.3	0.3	0.3	.	.	7.4	.	.	.	.	.	.
O=C(CSCc1ccc(F)cc1)N1CCN(c2ccc(F)cc2)CC1	0.4	1	1	-3.55*	.	2.4	0.00626	?	0.0316	0.00366	0.0165*	0.0113
SMILES	ABCB1 block	PMI act	PMI act satM6P	KCC2 mod	ROMK mod	ABCG2 block	KCC2 sec1	KCC2 bumet counter	KCC2 secondary2	HEK293 Tl flux	KCC2 retest ouab	HEK293 Tl flux2
COc1ccc(OC)c(C(=O)COC(=O)c2ccccc2O)c1	0.2	1.2	0.9	.	-0.113	5.2	0.00632	0.00591	0.0279	0.0064	0.023*	?
O=C(CCOc1ccccc1)Nc1nnc(-c2ccc3c(c2)OCCO3)o1	-0.1	1	1	1.68	-0.62	5.4	.	.	.	.	.	.
O=[N+]([O-])c1cc(S(=O)(=O)N2CCCC2)ccc1N/N=C1/CCCc2ccccc21	0.1	1	0.9	-3.99*	0.818	-0.1	0.00615	0.00485	0.0323	0.00811	0.019	?
O=C1CN(C(=O)COC(=O)c2cccc(OCc3ccccc3)c2)c2ccccc2N1	0.5	0.7	0.8	1.02	.	46.5	.	.	.	.	.	.
COC(=O)CSc1ccnc2cc(Cl)ccc12	.	.	.	-3.19*	0.000679	.	0.0096	?	0.0337	0.00343	0.0179	0.0116
N/C(=N\c1nc2c(c(=O)[nH]1)CCC2)Nc1ccccc1	-0.3	1	0.9	-0.0209	.	5.0	.	.	.	.	.	.
NC(=NC(=O)c1ccccc1)N1CCN(C(c2ccccc2)c2ccccc2)CC1	.	.	.	-0.0217	-0.213	.	.	.	.	.	.	.

Screens: PubChem BioAssay, several laboratories
